The values below come from ChEMBL document CHEMBL1141042, “Correlation of cytotoxic activity of betulinines and their hydroxy analogues” (Bioorg Med Chem Lett, 2005).

Common to all, as to assay type: functional, cell-based
Assay [1] deals with PC-3. Nature of the assay: Concentration required to kill 50 % of human prostate cancer PC3 cells. The essentials:
(§1)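 MTT assay. Cells at 2500–30,000/well were preincubated 24 h at 37 C, 5% CO2. Fourfold dilutions of compound in 10% DMSO were added, in duplicate, and exposure ran 72 h at 37 C. MTT was then added for 1–4 h, formazan was dissolved in 10% SDS (pH 5.5) overnight, and OD was read at 540 nm. Survival was calculated versus control wells, with IC50 from dose–response curves.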

Assay [2] relates to HT-29. Nature of the assay: Concentration required to kill 50 % of human colon cancer cell line HT-29. The gist of the method: as §1
In assay [3] the test system is CCRF-CEM. The experiment in a line: Concentration required to kill 50 % of human T-lymphoblastic leukemia cell line (CEM). The essentials: as §1
Assay [4] deals with K562. The experiment in a line: Concentration required to kill 50 % of human chronic myelogenous leukemia cell line K562. The gist of the method:
as §1

Assay [5] deals with K562. The experiment in a line: Concentration required to kill 50 % of human paclitaxel-resistant subline of K562 cells (K-562-Tax). The gist of the method:
as §1

For assay [6], the system named is SK-MEL-2. Nature of the assay: Concentration required to kill 50 % of human melanoma SK-MEL2 cells. The essentials:
as §1

Setting [7] is: Homo sapiens, PC-3, read-out: IC50.
Setting [8] is: Homo sapiens, HT-29, read-out: IC50.
The mark [9] stands for this setting: Homo sapiens, CCRF-CEM, read-out: IC50.
Where [10] appears, read: Homo sapiens, K562, read-out: IC50.
Where [11] appears, read: Homo sapiens, SK-MEL-2, read-out: IC50.

Turning to `CCOC(=O)[C@@]12CC[C@]3(C)C(CCC4[C@@]5(C)CC[C@H](O)C(C)(C)C5CC[C@]43C)C1=C(C(C)C)C(=O)C2` (some centres not stated), the IC50 in assay [1] (setting [7]) came to 33 µM; in assay [2] (setting [8]), 13 µM; in assay [3] (setting [9]) it was 18 µM; in assay [4] (setting [10]) it was 17 µM; in assay [5] (setting [10]), 19 µM; in assay [6] (setting [11]) it was 80 µM.
Consider `C=C1CC[C@]2(C)C(CCC3[C@@]4(C)CC[C@H](OC(C)=O)C(C)(C)C4CC[C@]32C)C1=O` (some centres not stated), for which the IC50 in assay [1] (pc-3) was 143 uM l-1; in assay [2] (ht-29), 129 uM l-1; in assay [3] (ccrf-cem), above 250 uM l-1; in assay [4] (setting [10]) it was 0.4 µM; in assay [5] (setting [10]), 1.1 µM; in assay [6] (setting [11]), 2.1 µM.
For the compound `CC(=O)OC[C@@]12CC[C@]3(C)C(CCC4[C@@]5(C)CC[C@H](O)C(C)(C)C5CC[C@]43C)C1=C(C(C)C)C(=O)C2` (some centres not stated), the IC50 in assay [1] (pc-3) was 163 uM l-1; in assay [2] (setting [8]), 93 µM; in assay [3] (ccrf-cem) it was 250 uM l-1; in assay [4] (setting [10]), 39 µM; in assay [5] (setting [10]), 59 µM; in assay [6] (setting [11]), 85 µM.
Turning to `CC(=O)OC[C@@]1(C(=O)O)CC[C@]2(C)C(CCC3[C@@]4(C)CC[C@H](OC(=O)CCl)C(C)(C)C4CC[C@]32C)C1=O` (some centres not stated), the IC50 is 2.3 µM in assay [1] (setting [7]); 3.6 µM in assay [2] (setting [8]); 1 µM in assay [3] (setting [9]); 0.2 µM in assay [4] (setting [10]); 0.4 µM in assay [5] (setting [10]); 1.3 µM in assay [6] (setting [11]).
With `CC(=O)OC[C@@]12CC[C@]3(C)C(CCC4[C@@]5(C)CC[C@H](OC(=O)CCl)C(C)(C)C5CC[C@]43C)C1=C(C(C)C)C(=O)OC2=O` (some centres not stated), the IC50 is given as 250 uM l-1 in assay [1] (pc-3); 216 uM l-1 in assay [2] (ht-29); 162 uM l-1 in assay [3] (ccrf-cem); 181 uM l-1 in assay [4] (k562); 220 uM l-1 in assay [5] (k562); 121 uM l-1 in assay [6] (sk-mel-2).
In the case of `CCOC(=O)[C@@]12CC[C@]3(C)C(CCC4[C@@]5(C)CC[C@H](OC(C)=O)C(C)(C)C5CC[C@]43C)C1=C(C(C)C)C(=O)C2=O` (some centres not stated), the IC50 in assay [1] (setting [7]) came to 87 µM; in assay [2] (setting [8]) it was 93 µM; in assay [3] (setting [9]) it was 38 µM; in assay [4] (setting [10]), 59 µM; in assay [5] (k562), 130 uM l-1; in assay [6] (sk-mel-2), 148 uM l-1.
Take `CC(=O)OC[C@@]12CC[C@]3(C)C(CCC4[C@@]5(C)CC[C@H](OC(=O)CCl)C(C)(C)C5CC[C@]43C)C1=C(C(C)C)C(=O)C2=O` (some centres not stated): the IC50 in assay [1] (pc-3) is given as 208 uM l-1; in assay [2] (ht-29) it was above 250 uM l-1; in assay [3] (ccrf-cem), 242 uM l-1; in assay [4] (k562) it was 231 uM l-1; in assay [5] (k562), above 250 uM l-1; in assay [6] (sk-mel-2) it was 170 uM l-1.
With `COC(=O)[C@@]12CC[C@]3(C)C(CCC4[C@@]5(C)CC[C@H](OC(C)=O)C(C)(C)C5CC[C@]43C)C1=C(C(C)C)C(=O)C2` (some centres not stated), the IC50 in assay [1] (pc-3) came to 246 uM l-1; in assay [2] (ht-29), 149 uM l-1; in assay [3] (setting [9]), 44 µM; in assay [4] (setting [10]), 34 µM; in assay [5] (setting [10]) it was 96 µM; in assay [6] (sk-mel-2) it was 165 uM l-1.
In the case of `COC(=O)[C@@]12CC[C@]3(C)C(CCC4[C@@]5(C)CC[C@H](O)C(C)(C)C5CC[C@]43C)C1=C(C(C)C)C(=O)C2=O` (some centres not stated), the IC50 in assay [1] (setting [7]) was 72 µM; in assay [2] (setting [8]) it was 54 µM; in assay [3] (setting [9]) it was 44 µM; in assay [4] (setting [10]), 35 µM; in assay [5] (setting [10]) it was 46 µM; in assay [6] (sk-mel-2) it was 138 uM l-1.
On to `CC(=O)OC[C@@]12CC[C@]3(C)C(CCC4[C@@]5(C)CC[C@H](OC(=O)CCl)C(C)(C)C5CC[C@]43C)C1=C(C(C)C)C(=O)C2` (some centres not stated), for which the IC50 amounted to 242 uM l-1 in assay [1] (pc-3); 110 uM l-1 in assay [2] (ht-29); 44 µM in assay [3] (setting [9]); 110 uM l-1 in assay [4] (k562); 97 µM in assay [5] (setting [10]); 229 uM l-1 in assay [6] (sk-mel-2).
Take `COC(=O)[C@@]12CC[C@]3(C)C(CCC4[C@@]5(C)CC[C@H](O)C(C)(C)C5CC[C@]43C)C1=C(C(C)C)C(=O)C2` (some centres not stated): the IC50 in assay [1] (setting [7]) was found to be 38 µM; in assay [2] (setting [8]), 38 µM; in assay [3] (setting [9]), 26 µM; in assay [4] (setting [10]) it was 38 µM; in assay [5] (setting [10]), 36 µM; in assay [6] (setting [11]), 80 µM.
Take `CCOC(=O)[C@@]12CC[C@]3(C)C(CCC4[C@@]5(C)CC[C@H](O)C(C)(C)C5CC[C@]43C)C1=C(C(C)C)C(=O)C2=O` (some centres not stated): the IC50 in assay [1] (pc-3) is 165 uM l-1; in assay [2] (ht-29), 176 uM l-1; in assay [3] (ccrf-cem), 210 uM l-1; in assay [4] (k562), 239 uM l-1; in assay [5] (setting [10]), 85 µM; in assay [6] (sk-mel-2) it was 140 uM l-1.
Regarding `COC(=O)[C@@]12CC[C@]3(C)C(CCC4[C@@]5(C)CC[C@H](OC(C)=O)C(C)(C)C5CC[C@]43C)C1=C(C(C)C)C(=O)C2=O` (some centres not stated), the IC50 stood at 34 µM in assay [1] (setting [7]); 33 µM in assay [2] (setting [8]); 16 µM in assay [3] (setting [9]); 29 µM in assay [4] (setting [10]); 36 µM in assay [5] (setting [10]); 87 µM in assay [6] (setting [11]).
Take `CC(=O)O[C@H]1CC[C@@]2(C)C(CC[C@]3(C)C2CCC2C4=C(C(C)C)C(=O)C[C@]4(C(=O)OCc4ccccc4)CC[C@]23C)C1(C)C` (some centres not stated): the IC50 in assay [1] (pc-3) is listed as 250 uM l-1; in assay [2] (ht-29), 250 uM l-1; in assay [3] (ccrf-cem) it was 250 uM l-1; in assay [4] (k562), 245 uM l-1; in assay [5] (k562) it was 250 uM l-1; in assay [6] (sk-mel-2), 250 uM l-1.
In the case of `CC(C)C1=C2C3CCC4[C@@]5(C)CC[C@H](O)C(C)(C)C5CC[C@@]4(C)[C@]3(C)CC[C@@]2(CO)CC1=O` (some centres not stated), the IC50 in assay [1] (pc-3), in assay [2] (ht-29), in assay [3] (ccrf-cem), in assay [4] (k562), in assay [5] (k562) and in assay [6] (sk-mel-2) was above 250 uM l-1 in each case.
`CC(C)C1=C2C3CCC4[C@@]5(C)CC[C@H](O)C(C)(C)C5CC[C@@]4(C)[C@]3(C)CC[C@@]2(C(=O)OCc2ccccc2)CC1=O` (some centres not stated): the IC50 came to 37 µM in assay [1] (setting [7]); 21 µM in assay [2] (setting [8]); 26 µM in assay [3] (setting [9]); 27 µM in assay [4] (setting [10]); 28 µM in assay [5] (setting [10]); 156 uM l-1 in assay [6] (sk-mel-2).
Take `CC(=O)O[C@H]1CC[C@@]2(C)C(CC[C@]3(C)C2CCC2C4=C(C(C)C)C(=O)C[C@]4(CO)CC[C@]23C)C1(C)C` (some centres not stated): the IC50 in assay [1] (setting [7]) came out at 39 µM; in assay [2] (setting [8]) it was 33 µM; in assay [3] (setting [9]) it was 28 µM; in assay [4] (setting [10]), 37 µM; in assay [5] (setting [10]) it was 35 µM; in assay [6] (setting [11]) it was 84 µM.
For `CCOC(=O)[C@@]12CC[C@]3(C)C(CCC4[C@@]5(C)CC[C@H](OC(C)=O)C(C)(C)C5CC[C@]43C)C1=C(C(C)C)C(=O)C2` (some centres not stated), the IC50 in assay [1] (pc-3) came out at 244 uM l-1; in assay [2] (ht-29) it was 224 uM l-1; in assay [3] (ccrf-cem) it was 102 uM l-1; in assay [4] (setting [10]), 59 µM; in assay [5] (k562), 206 uM l-1; in assay [6] (sk-mel-2), 216 uM l-1.
`C=C(C)[C@@H]1CC[C@]2(CO)CC[C@]3(C)[C@H](CC[C@@H]4[C@@]5(C)CC[C@H](O)C(C)(C)[C@@H]5CC[C@]43C)[C@@H]12` [BETULIN]: the IC50 in assay [1] (pc-3), in assay [2] (ht-29), in assay [3] (ccrf-cem), in assay [4] (k562), in assay [5] (k562) and in assay [6] (sk-mel-2) was above 250 uM l-1 in each case.
For `CC(=O)O[C@H]1CC[C@@]2(C)C(CC[C@]3(C)C2CCC2C4=C(C(C)C)C(=O)C[C@]4(C(=O)O)CC[C@]23C)C1(C)C` (some centres not stated), the IC50 is given as 117 uM l-1 in assay [1] (pc-3); 149 uM l-1 in assay [2] (ht-29); above 250 uM l-1 in assay [3] (ccrf-cem); above 250 uM l-1 in assay [4] (k562); above 250 uM l-1 in assay [5] (k562); 128 uM l-1 in assay [6] (sk-mel-2).
Consider `CC(C)C1=C2C3CCC4[C@@]5(C)CC[C@H](O)C(C)(C)C5CC[C@@]4(C)[C@]3(C)CC[C@@]2(C(=O)O)CC1=O` (some centres not stated), for which the IC50 is 40 µM in assay [1] (setting [7]); 33 µM in assay [2] (setting [8]); 29 µM in assay [3] (setting [9]); 30 µM in assay [4] (setting [10]); 34 µM in assay [5] (setting [10]); 160 uM l-1 in assay [6] (sk-mel-2).
Take `CC(=O)OC[C@@]12CC[C@]3(C)C(CCC4[C@@]5(C)CC[C@H](OC(C)=O)C(C)(C)C5CC[C@]43C)C1=C(C(C)C)C(=O)C2` (some centres not stated): the IC50 in assay [1] (pc-3), in assay [2] (ht-29), in assay [3] (ccrf-cem), in assay [4] (k562), in assay [5] (k562) and in assay [6] (sk-mel-2) was above 250 uM l-1 in each case.
